Reference: ChEMBL document CHEMBL3098013, “Novel pyrazole integrated 1,3,4-oxadiazoles: synthesis, characterization and antimicrobial evaluation” (2014)
Converted amounts (≈) assume the structure as drawn.

What was measured:
Type in all cases: functional
Fusarium verticillioides [1] = assay: Antimicrobial activity against Fusarium moniliforme MTCC 156 after 48 hrs by microdilution method; conditions: MTCC 156, 48 h
Method in brief: (§1)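 The minimal inhibitory concentration was determined by dilution, alongside minimal bactericidal concentration for bacterial strains and minimal fungicidal concentration for fungal strains. Tests were run in six replicates, and the value is the mean of at least three determinations.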

Fusarium oxysporum [2] = assay: Antimicrobial activity against Fusarium oxysporum MTCC 284 after 48 hrs by microdilution method; conditions: MTCC 284, 48 h; method in brief: as §1
Aspergillus niger [3] = assay: Antimicrobial activity against Aspergillus niger MTCC 281 after 48 hrs by microdilution method; conditions: MTCC 281, 48 h; method in brief: as §1
Aspergillus flavus [4] = assay: Antimicrobial activity against Aspergillus flavus MTCC 873 after 48 hrs by microdilution method; conditions: MTCC 873, 48 h; method in brief: as §1
Klebsiella pneumoniae [5] = assay: Antimicrobial activity against Klebsiella pneumoniae MTCC 3384 after 24 hrs by microdilution method; conditions: MTCC 3384, 24 h; method in brief: as §1
Escherichia coli [6] = assay: Antimicrobial activity against Escherichia coli MTCC 724 after 24 hrs by microdilution method; conditions: MTCC 724, 24 h; method in brief: as §1
Staphylococcus aureus [7] = assay: Antimicrobial activity against Staphylococcus aureus MTCC 96 after 24 hrs by microdilution method; conditions: MTCC 96, 24 h; method in brief: as §1
Bacillus cereus [8] = assay: Antimicrobial activity against Bacillus cereus MTCC 8372 after 24 hrs by microdilution method; conditions: MTCC 8372, 24 h; method in brief: as §1
Fusarium verticillioides [9] = assay: Antimicrobial activity against Fusarium moniliforme MTCC 156 at 100 ug/ml after 48 hrs by disc diffusion method; conditions: MTCC 156, 48 h, read-out: DIZ
Method in brief: (§2)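 Agar diffusion read-out is the diameter of the inhibition zone in mm. Each test was run in six replicates and reported as mean ± standard deviation, taken from at least three determinations.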

Fusarium verticillioides [10] = assay: Antimicrobial activity against Fusarium moniliforme MTCC 156 at 50 ug/ml after 48 hrs by disc diffusion method; conditions: MTCC 156, 48 h, read-out: DIZ; method in brief: as §2
Fusarium oxysporum [11] = assay: Antimicrobial activity against Fusarium oxysporum MTCC 284 at 100 ug/ml after 48 hrs by disc diffusion method; conditions: MTCC 284, 48 h, read-out: DIZ; method in brief: as §2
Fusarium oxysporum [12] = assay: Antimicrobial activity against Fusarium oxysporum MTCC 284 at 50 ug/ml after 48 hrs by disc diffusion method; conditions: MTCC 284, 48 h, read-out: DIZ; method in brief: as §2
Aspergillus niger [13] = assay: Antimicrobial activity against Aspergillus niger MTCC 281 at 100 ug/ml after 48 hrs by disc diffusion method; conditions: MTCC 281, 48 h, read-out: DIZ; method in brief: as §2
Aspergillus niger [14] = assay: Antimicrobial activity against Aspergillus niger MTCC 281 at 50 ug/ml after 48 hrs by disc diffusion method; conditions: MTCC 281, 48 h, read-out: DIZ; method in brief: as §2
Aspergillus flavus [15] = assay: Antimicrobial activity against Aspergillus flavus MTCC 873 at 100 ug/ml after 48 hrs by disc diffusion method; conditions: MTCC 873, 48 h, read-out: DIZ; method in brief: as §2
Aspergillus flavus [16] = assay: Antimicrobial activity against Aspergillus flavus MTCC 873 at 50 ug/ml after 48 hrs by disc diffusion method; conditions: MTCC 873, 48 h, read-out: DIZ; method in brief: as §2
Klebsiella pneumoniae [17] = assay: Antimicrobial activity against Klebsiella pneumoniae MTCC 3384 at 100 ug/ml after 24 hrs by disc diffusion method; conditions: MTCC 3384, 24 h, read-out: DIZ; method in brief: as §2
Escherichia coli [18] = assay: Antimicrobial activity against Escherichia coli MTCC 724 at 100 ug/ml after 24 hrs by disc diffusion method; conditions: MTCC 724, 24 h, read-out: DIZ; method in brief: as §2
Klebsiella pneumoniae [19] = assay: Antimicrobial activity against Klebsiella pneumoniae MTCC 3384 at 50 ug/ml after 24 hrs by disc diffusion method; conditions: MTCC 3384, 24 h, read-out: DIZ; method in brief: as §2
Escherichia coli [20] = assay: Antimicrobial activity against Escherichia coli MTCC 724 at 50 ug/ml after 24 hrs by disc diffusion method; conditions: MTCC 724, 24 h, read-out: DIZ; method in brief: as §2
Staphylococcus aureus [21] = assay: Antimicrobial activity against Staphylococcus aureus MTCC 96 at 100 ug/ml after 24 hrs by disc diffusion method; conditions: MTCC 96, 24 h, read-out: DIZ; method in brief: as §2
Staphylococcus aureus [22] = assay: Antimicrobial activity against Staphylococcus aureus MTCC 96 at 50 ug/ml after 24 hrs by disc diffusion method; conditions: MTCC 96, 24 h, read-out: DIZ; method in brief: as §2
Bacillus cereus [23] = assay: Antimicrobial activity against Bacillus cereus MTCC 8372 at 100 ug/ml after 24 hrs by disc diffusion method; conditions: MTCC 8372, 24 h, read-out: DIZ; method in brief: as §2
Bacillus cereus [24] = assay: Antimicrobial activity against Bacillus cereus MTCC 8372 at 50 ug/ml after 24 hrs by disc diffusion method; conditions: MTCC 8372, 24 h, read-out: DIZ; method in brief: as §2

MIC (Fusarium verticillioides [1]) [µg/mL]	MIC (Fusarium oxysporum [2]) [µg/mL]	MIC (Aspergillus niger [3]) [µg/mL]	MIC (Aspergillus flavus [4]) [µg/mL]	MIC (Klebsiella pneumoniae [5]) [µg/mL]	MIC (Escherichia coli [6]) [µg/mL]	MIC (Staphylococcus aureus [7]) [µg/mL]	MIC (Bacillus cereus [8]) [µg/mL]	SMILES	MFC (Fusarium verticillioides [1]) [µg/mL]	MFC (Fusarium oxysporum [2]) [µg/mL]	MFC (Aspergillus niger [3]) [µg/mL]	MFC (Aspergillus flavus [4]) [µg/mL]	MBC (Klebsiella pneumoniae [5]) [µg/mL]	MBC (Escherichia coli [6]) [µg/mL]	MBC (Staphylococcus aureus [7]) [µg/mL]	MBC (Bacillus cereus [8]) [µg/mL]	zone of inhibition at 100 µg/mL (Fusarium verticillioides [9]) [mm]	zone of inhibition at 50 µg/mL (Fusarium verticillioides [10]) [mm]	zone of inhibition at 100 µg/mL (Fusarium oxysporum [11]) [mm]	zone of inhibition at 50 µg/mL (Fusarium oxysporum [12]) [mm]	other results
40 (≈ 97.9 µM)	40 (≈ 97.9 µM)	45 (≈ 110 µM)	50 (≈ 122 µM)	35 (≈ 85.7 µM)	35 (≈ 85.7 µM)	40 (≈ 97.9 µM)	50 (≈ 122 µM)	COc1ccc(-c2nn(-c3ccccc3)c(C)c2-c2nnc(-c3ccccc3)o2)cc1	290 (≈ 710 µM)	280 (≈ 685 µM)	275 (≈ 673 µM)	270 (≈ 661 µM)	260 (≈ 637 µM)	240 (≈ 588 µM)	240 (≈ 588 µM)	240 (≈ 588 µM)	6	3	6	4	zone of inhibition at 100 µg/mL (Aspergillus niger [13]): 6 mm; zone of inhibition at 50 µg/mL (Aspergillus niger [14]): 2 mm; zone of inhibition at 100 µg/mL (Aspergillus flavus [15]): 8 mm; zone of inhibition at 50 µg/mL (Aspergillus flavus [16]): 2 mm; zone of inhibition at 100 µg/mL (Klebsiella pneumoniae [17]): 9 mm; zone of inhibition at 100 µg/mL (Escherichia coli [18]): 14 mm; zone of inhibition at 50 µg/mL (Klebsiella pneumoniae [19]): 4 mm; zone of inhibition at 50 µg/mL (Escherichia coli [20]): 8 mm; zone of inhibition at 100 µg/mL (Staphylococcus aureus [21]): 8 mm; zone of inhibition at 50 µg/mL (Staphylococcus aureus [22]): 4 mm; zone of inhibition at 100 µg/mL (Bacillus cereus [23]): 9 mm; zone of inhibition at 50 µg/mL (Bacillus cereus [24]): 4 mm
40 (≈ 96.9 µM)	30 (≈ 72.7 µM)	50 (≈ 121 µM)	50 (≈ 121 µM)	50 (≈ 121 µM)	40 (≈ 96.9 µM)	50 (≈ 121 µM)	40 (≈ 96.9 µM)	Cc1c(-c2nnc(-c3ccccc3)o2)c(-c2ccc(Cl)cc2)nn1-c1ccccc1	270 (≈ 654 µM)	215 (≈ 521 µM)	275 (≈ 666 µM)	275 (≈ 666 µM)	250 (≈ 606 µM)	250 (≈ 606 µM)	250 (≈ 606 µM)	240 (≈ 581 µM)	8	5	22	14	zone of inhibition at 100 µg/mL (Aspergillus niger [13]): 10 mm; zone of inhibition at 50 µg/mL (Aspergillus niger [14]): 8 mm; zone of inhibition at 100 µg/mL (Aspergillus flavus [15]): 10 mm; zone of inhibition at 50 µg/mL (Aspergillus flavus [16]): 6 mm; zone of inhibition at 100 µg/mL (Klebsiella pneumoniae [17]): 9 mm; zone of inhibition at 100 µg/mL (Escherichia coli [18]): 18 mm; zone of inhibition at 50 µg/mL (Klebsiella pneumoniae [19]): 5 mm; zone of inhibition at 50 µg/mL (Escherichia coli [20]): 11 mm; zone of inhibition at 100 µg/mL (Staphylococcus aureus [21]): 10 mm; zone of inhibition at 50 µg/mL (Staphylococcus aureus [22]): 5 mm; zone of inhibition at 100 µg/mL (Bacillus cereus [23]): 10 mm; zone of inhibition at 50 µg/mL (Bacillus cereus [24]): 6 mm
55 (≈ 145 µM)	50 (≈ 132 µM)	45 (≈ 119 µM)	40 (≈ 106 µM)	30 (≈ 79.3 µM)	40 (≈ 106 µM)	35 (≈ 92.5 µM)	35 (≈ 92.5 µM)	Cc1c(-c2nnc(-c3ccccc3)o2)c(-c2ccccc2)nn1-c1ccccc1	290 (≈ 766 µM)	275 (≈ 727 µM)	270 (≈ 713 µM)	280 (≈ 740 µM)	220 (≈ 581 µM)	260 (≈ 687 µM)	240 (≈ 634 µM)	230 (≈ 608 µM)	6	4	8	3	zone of inhibition at 100 µg/mL (Aspergillus niger [13]): 8 mm; zone of inhibition at 50 µg/mL (Aspergillus niger [14]): 5 mm; zone of inhibition at 100 µg/mL (Aspergillus flavus [15]): 8 mm; zone of inhibition at 50 µg/mL (Aspergillus flavus [16]): 4 mm; zone of inhibition at 100 µg/mL (Klebsiella pneumoniae [17]): 14 mm; zone of inhibition at 100 µg/mL (Escherichia coli [18]): 6 mm; zone of inhibition at 50 µg/mL (Klebsiella pneumoniae [19]): 6 mm; zone of inhibition at 50 µg/mL (Escherichia coli [20]): 5 mm; zone of inhibition at 100 µg/mL (Staphylococcus aureus [21]): 7 mm; zone of inhibition at 50 µg/mL (Staphylococcus aureus [22]): 6 mm; zone of inhibition at 100 µg/mL (Bacillus cereus [23]): 9 mm; zone of inhibition at 50 µg/mL (Bacillus cereus [24]): 5 mm
